An excerpt weighted towards active compounds, which were near 1.7% of everything screened.
STEP block = blocks human striatal-enriched tyrosine phosphatase; P54829; recombinant STEP, OMFP fluorogenic substrate, fluorescence; inhibition, % at 20 µM; 360,000 compounds, 0.25% hits;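 active = inhibition at 20 µM, scaled per plate between control wells, above about 37%, limit read from the data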;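 note: 0% = DMSO with enzyme and substrate and 100% = substrate only without enzyme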
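System: STEP (striatal-enriched tyrosine phosphatase) enzyme, cell-free; medium: Bis-Tris pH 6.0 buffer with DTT, detergent; dosing: 20 µM, 1% DMSO; times: reaction 20 min, ambient temperature; detection: fluorescence, 480/540 nm; read-out basis: normalized % inhibition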
Scp-1 inhibitor = blocks human Scp-1 phosphatase activity; Q9GZU7; Recombinant Scp1, phosphopeptide, malachite green phosphate absorbance; inhibition, % at 20 µM; 340,000 compounds, 0.88% hits; AID 493091;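 active = inhibition above about 50% at 20 µM, limit read from the data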;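 note: plate controls were DMSO wells with enzyme for no effect and wells lacking enzyme for full effect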
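Incubation: 45 min enzyme reaction at room temperature / System: truncated SCP-1 phosphatase (76-261aa) / Reagent: Phospho 17-mer peptide substrate / Buffer or medium: Acidic Tris acetate buffer with magnesium and detergent / Signal: absorbance at 630 nm / Doses: one concentration, 20 µM, with 1.0% DMSO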
LMPTP block = blocks human LMPTP phosphatase; recombinant LMPTP-A, OMFP fluorogenic substrate, fluorescence intensity; AID 651560; P24666; inhibition, % at 20 µM; 360,000 compounds, 0.22% hits;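 active = compounds that cut the enzyme signal by at least half of the control window in the single-dose screen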;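 note: plate controls were DMSO wells with enzyme plus substrate for no effect and substrate without enzyme for full effect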
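test system = LMPTP-A | amount = 0.625 nM LMPTP-A final | reagent = fluorogenic phosphatase substrate OMFP at 400 µM final | incubation = 50 min at room temperature | benchmarks = no-enzyme low control, uninhibited high control | medium = Bis-Tris pH 6.0, DTT, detergent | signal = fluorescence intensity of OMFP turnover product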
DNMT1 block = inhibitors of human DNMT1; AID 588458; 360,000 compounds, 0.83% hits; inhibition (reported as % activation of signal), % at 10 µM; P26358; DNMT1 molecular beacon, Hinp1I cleavage, fluorescence; in the data active = inhibition above about 50%
SUMO1 PPI mod = SUMO1-SIM interaction modulation; P63165; SUMO1 binding to a labelled peptide, TR-FRET, 1 h; inhibition, % at 20 µM; 360,000 compounds, 0.33% hits; in the data active = inhibition above about 37%
* = called active by the depositor; nt = no result given.

SMILES | STEP block | Scp-1 inhibitor | LMPTP block | DNMT1 block | SUMO1 PPI mod
O=C(COc1ccccc1C(=O)N/N=C\c1ccc(O)c(O)c1)N/N=C/c1ccc(O)c(O)c1 | -2.4 | 61.4* | 10.8 | 3.9 | 20.9
COc1ccc(NC(=O)CN2C(=O)NC(C)(Cc3ccc(OC)c(OC)c3)C2=O)cc1 (stereo not drawn) | -1.4 | nt | -0.3 | 7.0 | 0.9
NC(=S)Cc1nc(-c2ccccc2)cs1 | 4.1 | 4.0 | 0.0 | 50.4* | -1.7
CCC1SC2=NC(C)=C(C(=O)OCC(C)C)C(/C=C/c3ccccc3OC)N2C1=O (stereo not drawn) | 2.2 | 5.7 | -0.8 | -3.8 | -2.2
O=C(Nc1nnc(-c2cccs2)o1)C1CC1 | -0.8 | -6.0 | -2.0 | 3.8 | -2.4
CC(C)(CN1CCc2ccccc2C1)NS(=O)(=O)c1ccc(Cl)cc1 | 0.5 | -5.2 | 1.9 | -2.6 | 44.6*
Cc1nc(S/C(=C/c2ccc(-c3cc(Cl)ccc3C)o2)C(=O)O)n[nH]1 | 2.7 | 17.4 | 3.0 | -1.9 | 69.0*
Cc1cc(OCC(=O)Nc2cccnc2)c2c(C)c(C)c(=O)oc2c1 | 4.2 | 1.8 | 2.2 | 4.8 | 75.8*
CCCC[C@@H]1CNC(=O)C(=O)N1CC1CCCCC1 | nt | nt | -1.1 | nt | 2.0
O=C(O)CSc1cc(NS(=O)(=O)c2cccc([N+](=O)[O-])c2)c2ccccc2c1O | 7.3 | 17.4 | 6.3 | 52.4* | 33.3
CCN1C(=O)/C(=C\c2ccc(-c3ccc([N+](=O)[O-])cc3OC)o2)SC1=Nc1cccc(C(=O)O)c1 | 3.8 | -8.8 | 8.3 | -18.8 | 54.2*
CCn1c(CSc2nc3ccccc3s2)nnc1SCC(=O)c1ccc(O)c(O)c1 | 0.9 | 59.2* | 49.9 | 8.1 | 12.9
COc1ccc(-c2coc3c(C)c4oc(=O)c(CCC(=O)O)c(C)c4cc23)cc1 | 4.4 | -12.3 | 10.6 | -0.9 | 23.5
Cc1ccc(-c2cc(C#N)c(=O)n(Cc3c(Cl)cccc3Cl)c2)cc1 | -2.6 | -2.8 | 0.0 | 7.7 | 41.5*
CC1CCN(Cc2nc(-c3ccccc3)no2)CC1 | -3.7 | -10.8 | -1.0 | -1.8 | 49.9*
O=C(OCc1cc(=O)n2cc(Br)ccc2n1)C1COc2ccccc2O1 (stereo not drawn) | -0.6 | 16.3 | 1.0 | 6.3 | -24.5
N=c1c(C(=O)NCc2ccco2)cc2c(=O)n3ccccc3nc2n1Cc1ccccc1 | 3.7 | 7.6 | 58.9* | 75.5* | 1.7
COc1ccc(CCn2c(NN)nc3c2c(=O)[nH]c(=O)n3C)cc1 | 28.3 | 20.1 | 7.1 | 75.2* | -10.0
N#C/C(=C(/O)c1ccc(-c2cccc([N+](=O)[O-])c2)o1)c1nc2ccccc2s1 | 11.8 | 88.8* | 52.3* | -27.2 | 16.4
Fc1ccc(CNC(=S)NCc2cccc(Cl)c2)cc1 | -1.0 | -1.8 | 0.5 | 6.5 | -6.0
COc1ccc(-c2c(-c3cc(OC)cc(OC)c3)n(C)c3ccc(-c4ccc(OC)nc4)cc23)cc1 | -1.1 | 5.4 | 2.4 | 2.6 | 5.5
CCNc1nc(NCC)n2c(SCC(=O)Nc3ccccc3)nnc2n1 | -2.0 | -8.9 | -1.3 | -0.2 | 2.8
COc1ccc(C(=O)C[N+]2(C)CCOCC2)cc1 | -1.9 | 100.8* | 0.4 | -9.7 | 3.2
CSc1ncccc1C(=O)OCC(=O)Nc1ccc2c(c1)CCC2 | 1.9 | 2.8 | 1.1 | 1.5 | 3.0
COC(=O)c1ccc(OCC(=O)Nc2nn(-c3ccccc3)nc2C(N)=O)cc1 | -1.8 | 2.1 | -2.2 | -27.4 | 50.5*
SMILES | STEP block | Scp-1 inhibitor | LMPTP block | DNMT1 block | SUMO1 PPI mod
Cc1ccsc1-c1nc(C(N)=O)c2[nH]c(=O)n(-c3ccc(Cl)cc3)c2n1 | 1.1 | 6.6 | 11.2 | 55.4* | 15.6
COc1ccccc1Nc1ccc2c(O)cc(S(=O)(=O)O)cc2c1 | 97.1* | 81.5* | 84.9* | 94.5* | 91.6*
Cc1nn(CCO)c2ncc(C(=O)c3cc(Cl)ccc3O)cc12 | -2.0 | -4.9 | -0.3 | 1.2 | -0.8
CSc1ccc(/C=C2\C(=N)N3N=C(CC(=O)N4CCOCC4)SC3=NC2=O)cc1 | -2.1 | 19.5 | -0.1 | 0.7 | -0.9
Cc1nc(N)sc1-c1csc(Nc2ncccn2)n1 | 64.5* | -2.3 | 34.8 | -20.8 | 92.8*
COc1cc(/C=N/NC(=O)c2cc(-c3ccco3)nc3ccccc23)cc(OC)c1O | 0.1 | 7.7 | 5.5 | -10.8 | -7.5
Cc1ccc(C)c(NC(=O)c2ccc3c(=O)n4c(nc3c2)CCC4)c1 | -0.1 | -7.6 | -0.6 | 4.0 | 2.9
COc1cccc2c1C(=O)c1c(O)c3c(c(O)c1C2=O)C[C@@](O)(C(=O)CO)C[C@@H]3OC1CC(N)C(O)C(C)O1 (stereo partly drawn) | -20.6 | -5.3 | 9.1 | -202.3 | 91.5*
O=C(Nc1ccc(-c2nc3ccccc3[nH]2)cc1)c1ccc2c(c1)OCO2 | 4.9 | 0.5 | 7.3 | 18.0 | 41.6*
Cc1ccc(C(=O)/C=C/Nc2cccc([N+](=O)[O-])c2)o1 | 0.1 | -2.7 | 0.0 | 4.3 | -18.0

From PubChem BioAssay
